This note sets out measurements from ChEMBL document CHEMBL2331318, “Azide-alkyne cycloaddition en route to 1H-1,2,3-triazole-tethered 7-chloroquinoline-isatin chimeras: synthesis and antimalarial evaluation” (Eur J Med Chem, 2013).

Molecules are shown by their SMILES. pIC50: −log10 of the molar value.

The test system of this assay is Plasmodium falciparum. As to the kind of experiment: In vitro antimalarial activity against ring stage of chloroquine-resistant Plasmodium falciparum W2 cultured in medium containing 10% human serum assessed as inhibition of parasite growth after 48 hrs by YOYO-1 dye based flow cytometry. The conditions noted are these: W2, 48 h. Type of assay: functional, organism-based. An outline of the steps:
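Ring-stage microwell cultures were exposed to a range of compound concentrations for 48 h, with 0.1% DMSO maximum and in the no-inhibitor controls. Cells were fixed in 1% formaldehyde/PBS pH 7.4 for 48 h at room temperature, then stained with 1 nM YOYO-1 in 0.1% Triton X-100/PBS. Parasitemia was counted by flow cytometry, and IC50 obtained by nonlinear regression of % control parasitemia from duplicate experiments.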
In general terms: A flow cytometer gives signals particle by particle.
As for `O=C1C(=O)N(Cc2cnnn2CCNc2ccnc3cc(Cl)ccc23)c2ccccc21`, the pIC50 (in general, the negative decadic logarithm of the IC50, by convention in mol/L) was 5.51. Turning to `O=C1C(=O)N(Cc2cnnn2CCNc2ccnc3cc(Cl)ccc23)c2ccc(F)cc21`, the pIC50 was 5.64. Regarding `O=C1C(=O)N(Cc2cnnn2CCNc2ccnc3cc(Cl)ccc23)c2ccc(Cl)cc21`, the pIC50 was 5.86. `O=C1C(=O)N(Cc2cnnn2CCNc2ccnc3cc(Cl)ccc23)c2ccc(Br)cc21`: the pIC50 is 5.76. In the case of `Cc1ccc2c(c1)C(=O)C(=O)N2Cc1cnnn1CCNc1ccnc2cc(Cl)ccc12`, the pIC50 is 5.79. In the case of `O=C1C(=O)N(Cc2cnnn2CCCNc2ccnc3cc(Cl)ccc23)c2ccccc21`, the pIC50 is 5.41. Take `O=C1C(=O)N(Cc2cnnn2CCCNc2ccnc3cc(Cl)ccc23)c2ccc(F)cc21`: the pIC50 is 5.87. With `O=C1C(=O)N(Cc2cnnn2CCCNc2ccnc3cc(Cl)ccc23)c2ccc(Cl)cc21`, the pIC50 was 5.92. In the case of `O=C1C(=O)N(Cc2cnnn2CCCNc2ccnc3cc(Cl)ccc23)c2ccc(Br)cc21`, the pIC50 is 5.78. For `Cc1ccc2c(c1)C(=O)C(=O)N2Cc1cnnn1CCCNc1ccnc2cc(Cl)ccc12`, the pIC50 is 5.89. With `O=C1C(=O)N(Cc2cnnn2-c2ccnc3cc(Cl)ccc23)c2ccccc21` the figure was less than 5.30; with `O=C1C(=O)N(Cc2cnnn2-c2ccnc3cc(Cl)ccc23)c2ccc(F)cc21`, less than 5.30; with `O=C1C(=O)N(Cc2cnnn2-c2ccnc3cc(Cl)ccc23)c2ccc(Cl)cc21`, less than 5.30. With `O=C1C(=O)N(Cc2cnnn2-c2ccnc3cc(Cl)ccc23)c2ccc(Br)cc21` the figure was less than 5.30; with `Cc1ccc2c(c1)C(=O)C(=O)N2Cc1cnnn1-c1ccnc2cc(Cl)ccc12`, less than 5.30.
